Test results reported in ChEMBL document CHEMBL1146073, “A pyridazine series of alpha2/alpha3 subtype selective GABA A agonists for the treatment of anxiety” (J Med Chem, 2006).

Tests used:
[1] = target: GABA-A receptor; alpha-3/beta-3/gamma-2 (Homo sapiens) (UniProt P18507+P28472+P34903); test: Efficacy against recombinant human GABA-Aalpha3 plus beta-3-gamma-2 expressed in L(tk-) cells by whole cell patch clamp method relative to chlordiazepoxide; format: functional, cell-based
Outline: (§1)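 Whole-cell patch clamp on αxβ3γ2 receptors stably expressed in L(tk-) cells, measuring the effect on current evoked by an EC20-equivalent of GABA. Reported relative to full agonist chlordiazepoxide (=1.0), or as direct percent modulation of the EC20 control, with inverse agonism given as percent. Mean of at least four independent experiments.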

[2] = Half life in rat; format: ADME, organism-based; settings: in vivo
Outline: (§2)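 Pharmacokinetics from six animals per species: three dosed iv and three dosed po.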

[3] = Oral bioavailability in rat; format: ADME, organism-based; settings: in vivo; outline: as §2
[4] = target: GABA-A receptor; anion channel (Rattus norvegicus) (UniProt O09028+P15431+P18506+P18508+P19969+P20236+P23574+P23576+P28471+P28473+P30191+P62813+P63079+P63138+Q91ZM7+Q9ES14); test: Receptor occupancy in vivo by displacement of [3H]Ro 15-1788 binding from GABA-A receptor in rat, po; format: functional, organism-based
Outline: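 Rat in vivo occupancy measured by [3H]Ro 15-1788 binding after oral dosing. Rats taken as a subgroup after the plus-maze trial, i.e. 30 min post-dose or later. ED50 derived from dose-dependent occupancy. Mean ± SEM, n = 5-10/group.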

[5] = target: GABA-A receptor; alpha-2/beta-3/gamma-2 (Homo sapiens) (UniProt P18507+P28472+P47869); test: Efficacy against recombinant human GABA-Aalpha2 plus beta-3-gamma-2 expressed in L(tk-) cells by whole cell patch clamp method relative to chlordiazepoxide; format: functional, cell-based; outline: as §1
[6] = target: T1, GABA-A receptor; alpha-1/beta-3/gamma-2 (Homo sapiens, UniProt P14867+P18507+P28472); test: Displacement of [3H]Ro-151788 from recombinant human GABA-Aalpha1 receptor plus beta3gamma2; format: protein-complex assay
T1 sequence (P14867 whole entry): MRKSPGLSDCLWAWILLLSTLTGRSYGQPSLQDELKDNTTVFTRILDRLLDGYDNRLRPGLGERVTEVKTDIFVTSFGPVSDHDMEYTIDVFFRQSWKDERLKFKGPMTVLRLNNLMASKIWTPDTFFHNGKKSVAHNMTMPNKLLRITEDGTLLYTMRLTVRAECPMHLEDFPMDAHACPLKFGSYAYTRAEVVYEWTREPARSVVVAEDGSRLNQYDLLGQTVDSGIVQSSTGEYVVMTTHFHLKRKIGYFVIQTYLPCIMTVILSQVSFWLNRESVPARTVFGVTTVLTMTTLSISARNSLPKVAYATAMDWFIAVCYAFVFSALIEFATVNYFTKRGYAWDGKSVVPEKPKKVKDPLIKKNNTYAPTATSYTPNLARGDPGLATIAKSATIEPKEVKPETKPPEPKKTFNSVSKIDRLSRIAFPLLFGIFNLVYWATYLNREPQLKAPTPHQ
T1 sequence (P18507 whole entry): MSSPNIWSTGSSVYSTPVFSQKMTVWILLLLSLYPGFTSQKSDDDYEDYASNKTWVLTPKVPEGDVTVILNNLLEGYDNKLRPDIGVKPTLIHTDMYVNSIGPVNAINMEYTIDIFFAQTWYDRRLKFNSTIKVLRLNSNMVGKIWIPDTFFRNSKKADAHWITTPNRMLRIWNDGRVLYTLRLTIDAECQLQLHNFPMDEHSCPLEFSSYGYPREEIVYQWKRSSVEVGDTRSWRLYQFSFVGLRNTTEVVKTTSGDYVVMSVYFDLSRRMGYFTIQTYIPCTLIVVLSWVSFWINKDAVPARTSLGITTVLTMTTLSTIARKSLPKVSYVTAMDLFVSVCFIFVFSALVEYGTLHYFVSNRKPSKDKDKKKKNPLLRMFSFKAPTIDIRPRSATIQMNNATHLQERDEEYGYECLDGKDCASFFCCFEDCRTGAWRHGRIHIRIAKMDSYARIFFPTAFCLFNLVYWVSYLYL
T1 sequence (P28472 whole entry): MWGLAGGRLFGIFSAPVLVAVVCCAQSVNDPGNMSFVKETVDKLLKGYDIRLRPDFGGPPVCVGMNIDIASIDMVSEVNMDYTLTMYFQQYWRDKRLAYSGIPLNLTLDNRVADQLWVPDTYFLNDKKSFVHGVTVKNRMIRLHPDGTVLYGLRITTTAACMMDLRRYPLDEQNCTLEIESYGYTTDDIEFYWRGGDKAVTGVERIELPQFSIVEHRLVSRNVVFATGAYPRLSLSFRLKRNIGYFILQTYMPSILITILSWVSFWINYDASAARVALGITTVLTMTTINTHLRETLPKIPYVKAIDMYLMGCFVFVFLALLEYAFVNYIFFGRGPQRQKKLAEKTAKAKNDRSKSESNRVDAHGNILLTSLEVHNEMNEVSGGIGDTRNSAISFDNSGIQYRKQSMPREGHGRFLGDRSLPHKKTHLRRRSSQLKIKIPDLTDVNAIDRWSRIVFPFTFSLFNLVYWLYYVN
Outline: (§3)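 Benzodiazepine-site binding on stably transfected αxβ3γ2 receptors (x = 1, 2, 3 or 5). Inhibition curves run with [3H]Ro15-1788 at roughly twice its Kd. Ki derived by Cheng-Prusoff equation. Mean of three to six determinations.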

[7] = target: T2, GABA-A receptor; alpha-5/beta-3/gamma-2 (Homo sapiens, UniProt P18507+P28472+P31644); test: Displacement of [3H]Ro-151788 from recombinant human GABA-Aalpha5 receptor plus beta3gamma2; format: protein-complex assay; outline: as §3
T2 sequence (P18507 whole entry): T1 sequence (P18507 whole entry)
T2 sequence (P28472 whole entry): T1 sequence (P28472 whole entry)
T2 sequence (P31644 whole entry): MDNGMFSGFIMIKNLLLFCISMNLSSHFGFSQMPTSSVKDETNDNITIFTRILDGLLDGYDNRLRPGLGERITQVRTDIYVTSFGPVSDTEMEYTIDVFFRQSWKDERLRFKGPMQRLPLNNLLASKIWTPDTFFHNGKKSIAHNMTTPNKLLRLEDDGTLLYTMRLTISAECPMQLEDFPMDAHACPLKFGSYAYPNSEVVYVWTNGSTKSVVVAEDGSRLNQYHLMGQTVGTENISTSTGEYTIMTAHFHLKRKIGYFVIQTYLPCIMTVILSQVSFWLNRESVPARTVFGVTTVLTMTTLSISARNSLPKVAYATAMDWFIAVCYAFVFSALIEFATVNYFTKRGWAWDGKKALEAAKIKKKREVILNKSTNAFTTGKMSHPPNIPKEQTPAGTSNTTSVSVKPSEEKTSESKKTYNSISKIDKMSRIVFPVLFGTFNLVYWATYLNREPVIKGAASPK

[8] = Stability in rat assessed as liver microsomal turnover; format: ADME, Microsome; settings: liver microsomes, read-out: Stability
Outline: (§4)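 Test compound at 1 µM, with diazepam as control, incubated 0.25 h with pooled liver microsomes at 0.5 mg/mL protein. Compound remaining quantified by LC/MS/MS. Turnover is the mean of three determinations.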

[9] = Stability in dog assessed as liver microsomal turnover; format: ADME, Canis lupus familiaris; settings: liver microsomes, read-out: Stability; outline: as §4
[10] = Stability in human assessed as liver microsomal turnover; format: ADME, Microsome; settings: liver microsomes, read-out: Stability; outline: as §4

Row | Efficacy [1] | half-life [2] [h] | bioavailability [3] [%] | Occ50 [4] [mg/kg] | Efficacy [5] | Ki [6] [nM] | Ki [7] [nM] | metabolised [8] [%] | metabolised [9] [%] | metabolised [10] [%] | Activity [4] [mg/kg] | SMILES
1 | 0.44 | 53 | 88 | 0.52 | 0.12 | 1.5 | 12.1 | 3 | 8 | 3 |  | Fc1cnc(-c2cc(-c3ccc(F)c(-c4ncc(F)cc4F)c3)cnn2)c(F)c1
2 | 0.7 | 10 | 100 | 0.09 | 0.43 | 0.5 | 2.8 | < 5 |  | 6 |  | Fc1cnc(-c2cc(-c3ccc(F)c(-c4ncccc4F)c3)cnn2)c(F)c1
3 | 0.4 |  |  |  | 0.36 | 2.6 | 5.1 | 4 | 0 | 7 | 0.7 | Fc1cnc(-c2cc(-c3cnnc(-c4c(F)cc(F)cc4F)c3)ccc2F)c(F)c1
4 | 0.39 | 1.6 | 50 | 0.22 | 0.28 | 1.8 | 6 | 5 | 4 | 3 |  | Fc1cnc(-c2cc(-c3cnnc(-c4c(F)cncc4F)c3)ccc2F)c(F)c1
